The text below walks through data of ChEMBL document CHEMBL1140424, “Charge dependence of cellular uptake and selective antitumor activity of porphyrazines” (J Med Chem, 2005).

Data set [1] concerns A549. In words: Decrease in viability of A549 cells at 50 uM for 72 hrs. The data set is classed as cell-based. Particulars: human, a549, 72 h; call rule not given here. The gist of the method: (§1)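 Cells were grown to 70% confluence and treated in the dark with pz (12.5, 25, 50, 100 µM) or DMSO vehicle for 72 h. MTT (200 µg) was added for 5 h at 37 °C, solubilised in DMSO, and absorbance read at 540 nm. Viability is relative to DMSO control. Four plates per experiment, at least three experiments, normalised and averaged (≥12 values per condition).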

Data set [2] concerns WI-38 VA13. In words: Decrease in viability of WI-38 VA13 cells at 50 uM for 72 hrs. Particulars: human, wi-38 va13, 72 h. The data set is classed as cell-based. A digest of the protocol: as §1
Data set [3] relates to WI-38 VA13. As to the kind of experiment: Decrease in viability of WI-38 VA13 cells at 100 uM for 72 hrs. In kind it is cell-based. Particulars: human, wi-38 va13, 72 h. The gist of the method:
as §1

In data set [4] the test system is WI-38 VA13. In words: Cytotoxicity against human fibroblast-like cell line of embryonic origin WI-38 VA13 at 12.5 to 100 uM by MTT assay. In kind it is functional, cell-based. A digest of the protocol: as §1
(Formazan colour is commonly taken as a measure of viable cells.)

Data set [5] has as its system A549. In words: Cytotoxicity against A549 tumor cells at 12.5 to 100 uM by MTT assay. The data set is classed as functional, cell-based. Particulars: Homo sapiens. The gist of the method: as §1
For data set [6], the system named is A549. In words: Decrease in viability of A549 cells at 100 uM for 72 hrs. In kind it is cell-based. Particulars: human, a549, 72 h. A digest of the protocol: as §1
Data set [7] has as its system A549. In words: Decrease in viability of A549 cells at 25 uM for 72 hrs. The data set is classed as cell-based. Particulars: human, a549, 72 h. A digest of the protocol:
as §1

Data set [8] deals with WI-38 VA13. In words: Percentage growth of WI-38 VA13 cells at 25 uM for 72 hrs. The data set is classed as cell-based. Particulars: human, wi-38 va13, 72 h. The gist of the method: as §1
Data set [9] concerns WI-38 VA13. In words: Percentage increase in growth of WI-38 VA13 cells at 12.5 uM for 72 hrs. In kind it is cell-based. Particulars: human, wi-38 va13, 72 h. A digest of the protocol: as §1
Data set [10] concerns A549. As to the kind of experiment: Percentage increase in growth of A549 tumor cells at 12.5 uM for 72 hrs. Particulars: human, a549, 72 h. The data set is classed as cell-based. A digest of the protocol:
as §1

The test system of data set [11] is A549. As to the kind of experiment: Cellular uptake in A549 cells using false-white single-photon confocal microscopy at 3.1 uM. The data set is classed as ADME, cell-based. Particulars: human, a549, 3.1 µM. A digest of the protocol: (§2)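 Cells on glass coverslips grown at 37 °C, 5% CO2 to 60–80% confluence, then treated with pz (50, 25, 12.5, 6.2, 3.1 µM; DMSO stock) in the dark for 24 h. Washed twice with PBS and imaged live in PBS at room temperature. Single-photon excitation at 488 nm, long-pass 505-nm emission filter. Gain set to remove autofluorescence in DMSO-treated controls.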

The subject of data set [12] is A549. As to the kind of experiment: Cellular uptake in A549 cells using false-white single-photon confocal microscopy. Particulars: human. In kind it is ADME, cell-based. The gist of the method:
as §2

Data set [13] concerns A549. In words: Colocalization experiment with mitotracker green in A549 cells at 100 uM for 24 hrs by false-white two-photon confocal microscopy. Particulars: human, a549, 24 h.
Data set [14] concerns A549. As to the kind of experiment: Colocalization experiment with LysoTracker green in A549 cells at 100 uM for 24 hrs by false-white two-photon confocal microscopy. Particulars: human, a549, 24 h.

Turning to `CC(C)Oc1ccc(OC(C)C)c2c1-c1nc3nc([nH]c4nc(nc5[nH]c(nc-2n1)c(SCCOCC[n+]1ccccc1)c5SCCOCC[n+]1ccccc1)-c1c(OC(C)C)ccc(OC(C)C)c1-4)C(SCCOCC[n+]1ccccc1)=C3SCCOCC[n+]1ccccc1`, the Activity in the data set with A549 [1] is 10%; in the data set with WI-38 VA13 [2] it was 20%; in the data set with WI-38 VA13 [3], 70%; in the data set with WI-38 VA13 [4], “Toxic”; with A549 [5], “Toxic”; in the data set on A549 [6], 70%.
Turning to `CC(C)Oc1ccc(OC(C)C)c2c1-c1nc3nc([nH]c4nc(nc5[nH]c(nc-2n1)c(SCCCC(=O)O)c5SCCCC(=O)O)-c1c(OC(C)C)ccc(OC(C)C)c1-4)C(SCCCC(=O)O)=C3SCCCC(=O)O`, the Activity in the data set on A549 [1] amounted to 80%; with WI-38 VA13 [2], 10%; in the data set with A549 [7], 40%; in the data set with WI-38 VA13 [8], 10%; with WI-38 VA13 [9] it was 10%; in the data set on A549 [10], 10%. In the data set on A549 [6], this molecule registered an Activity of 80%.
As to `CC(C)Oc1ccc(OC(C)C)c2c1-c1nc3nc(nc4[nH]c(nc5[nH]c(nc-2n1)c(SCCOCCOCCO)c5SCCOCCOCCO)c1c(OC(C)C)ccc(OC(C)C)c41)C(SCCOCCOCCO)=C3SCCOCCOCCO`, the Activity result was “Active” with A549 [11]; 40% in the data set with A549 [1]; “Active” in the data set on A549 [12]; “Toxic” in the data set with WI-38 VA13 [4]; “Toxic” in the data set with A549 [5]; “Active” in the data set on A549 [13]. The Activity result in the data set on A549 [14] was “Not Active”.
